In ChEMBL document CHEMBL3632558, “Synthesis, antimycobacterial and antibacterial activity of l-[(1R,2S)-2-fluorocyclopropyl]naphthyridone derivatives containing an oxime-functionalized pyrrolidine moiety” (2015):

Legend:
Format in all cases: functional
Enterococcus faecalis [1] = test: Antibacterial activity against Enterococcus faecalis 14-2 after 18 to 24 hrs
Method in brief: (§1)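 MIC by standard NCCLS reference procedure (M100-S11); lowest concentration of compound inhibiting visible bacterial growth after incubation at 35 °C for 18–24 h, read as complete inhibition of growth. Ciprofloxacin, levofloxacin and moxifloxacin run alongside as reference agents.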

Enterococcus faecium [2] = test: Antibacterial activity against Enterococcus faecium 14-1 after 18 to 24 hrs; method in brief: as §1
Enterococcus faecium [3] = test: Antibacterial activity against Enterococcus faecium 14-2 after 18 to 24 hrs; method in brief: as §1
Enterococcus faecium [4] = test: Antibacterial activity against Enterococcus faecium 14-5 after 18 to 24 hrs; method in brief: as §1
Enterococcus faecium [5] = test: Antibacterial activity against Enterococcus faecium 14-6 after 18 to 24 hrs; method in brief: as §1
[6] = system: Mycobacterium tuberculosis; test: Antimycobacterial activity against Mycobacterium tuberculosis H37Rv ATCC 27294 by alamar blue assay
Method in brief: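 Microplate Alamar Blue Assay; MIC is the lowest concentration giving ≥90% reduction in fluorescence relative to the mean of replicate bacterium-only controls. MDR strain 6133 is resistant to isoniazid and rifampicin.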

Escherichia coli [7] = test: Antibacterial activity against Escherichia coli ATCC 25922 after 18 to 24 hrs; method in brief: as §1
Escherichia coli [8] = test: Antibacterial activity against ESBL-positive Escherichia coli 14-1 after 18 to 24 hrs; method in brief: as §1
Escherichia coli [9] = test: Antibacterial activity against ESBL-positive Escherichia coli 14-2 after 18 to 24 hrs; method in brief: as §1
Escherichia coli [10] = test: Antibacterial activity against Escherichia coli 14-1 after 18 to 24 hrs; method in brief: as §1
Escherichia coli [11] = test: Antibacterial activity against Escherichia coli 14-2 after 18 to 24 hrs; method in brief: as §1
Klebsiella pneumoniae [12] = test: Antibacterial activity against ESBL-positive Klebsiella pneumoniae 14-17 after 18 to 24 hrs; method in brief: as §1
Klebsiella pneumoniae [13] = test: Antibacterial activity against ESBL-positive Klebsiella pneumoniae 14-18 after 18 to 24 hrs; method in brief: as §1
Klebsiella pneumoniae [14] = test: Antibacterial activity against ESBL-positive Klebsiella pneumoniae 14-19 after 18 to 24 hrs; method in brief: as §1
Klebsiella pneumoniae [15] = test: Antibacterial activity against Klebsiella pneumoniae 14-1 after 18 to 24 hrs; method in brief: as §1
Klebsiella pneumoniae [16] = test: Antibacterial activity against Klebsiella pneumoniae 14-2 after 18 to 24 hrs; method in brief: as §1
Klebsiella pneumoniae [17] = test: Antibacterial activity against Klebsiella pneumoniae 14-3 after 18 to 24 hrs; method in brief: as §1
Klebsiella pneumoniae [18] = test: Antibacterial activity against Klebsiella pneumoniae 14-4 after 18 to 24 hrs; method in brief: as §1
Pseudomonas aeruginosa [19] = test: Antibacterial activity against Pseudomonas aeruginosa ATCC 27853 after 18 to 24 hrs; method in brief: as §1
Pseudomonas aeruginosa [20] = test: Antibacterial activity against Pseudomonas aeruginosa 14-9 after 18 to 24 hrs; method in brief: as §1
Pseudomonas aeruginosa [21] = test: Antibacterial activity against Pseudomonas aeruginosa 14-14 after 18 to 24 hrs; method in brief: as §1
Pseudomonas aeruginosa [22] = test: Antibacterial activity against Pseudomonas aeruginosa 14-15 after 18 to 24 hrs; method in brief: as §1
Pseudomonas aeruginosa [23] = test: Antibacterial activity against Pseudomonas aeruginosa 14-16 after 18 to 24 hrs; method in brief: as §1
Pseudomonas aeruginosa [24] = test: Antibacterial activity against Pseudomonas aeruginosa 14-19 after 18 to 24 hrs; method in brief: as §1
Staphylococcus aureus [25] = test: Antibacterial activity against Staphylococcus aureus CMCC 26003 after 18 to 24 hrs; method in brief: as §1
Staphylococcus aureus [26] = test: Antibacterial activity against methicillin-sensitive Staphylococcus aureus 14-1 after 18 to 24 hrs; method in brief: as §1
Staphylococcus aureus [27] = test: Antibacterial activity against methicillin-sensitive Staphylococcus aureus 14-2 after 18 to 24 hrs; method in brief: as §1
Staphylococcus aureus [28] = test: Antibacterial activity against methicillin-sensitive Staphylococcus aureus 14-3 after 18 to 24 hrs; method in brief: as §1
Staphylococcus aureus [29] = test: Antibacterial activity against methicillin-sensitive Staphylococcus aureus 14-4 after 18 to 24 hrs; method in brief: as §1
Staphylococcus aureus [30] = test: Antibacterial activity against methicillin-resistant Staphylococcus aureus 14-4 after 18 to 24 hrs
Staphylococcus aureus [31] = test: Antibacterial activity against methicillin-resistant Staphylococcus aureus 14-5 after 18 to 24 hrs
[32] = system: Staphylococcus epidermidis; test: Antibacterial activity against methicillin-sensitive Staphylococcus epidermidis 14-2 after 18 to 24 hrs; method in brief: as §1
[33] = system: Staphylococcus epidermidis; test: Antibacterial activity against methicillin-resistant Staphylococcus epidermidis 14-21 after 18 to 24 hrs
[34] = system: Staphylococcus epidermidis; test: Antibacterial activity against methicillin-resistant Staphylococcus epidermidis 14-22 after 18 to 24 hrs
[35] = system: Staphylococcus epidermidis; test: Antibacterial activity against methicillin-resistant Staphylococcus epidermidis 14-37 after 18 to 24 hrs
[36] = system: Staphylococcus epidermidis; test: Antibacterial activity against methicillin-resistant Staphylococcus epidermidis 14-39 after 18 to 24 hrs
Streptococcus pneumoniae = test: Antibacterial activity against Streptococcus pneumoniae ATCC 19615 after 18 to 24 hrs; method in brief: as §1
Enterococcus faecalis [37] = test: Antibacterial activity against Enterococcus faecalis 14-1 after 18 to 24 hrs; method in brief: as §1

COc1ccc(CO/N=C2\CN(c3nc4c(cc3F)c(=O)c(C(=O)O)cn4[C@@H]3C[C@@H]3F)CC2CN)cc1 (stereo partly specified)
64 µg/mL: MIC (Escherichia coli [9])
4 µg/mL: MIC (Pseudomonas aeruginosa [19]) | MIC [33] | MIC [34]
2 µg/mL: MIC (Enterococcus faecium [2]) | MIC (Enterococcus faecium [3]) | MIC (Staphylococcus aureus [26])
128 µg/mL: MIC (Klebsiella pneumoniae [14]) | MIC (Klebsiella pneumoniae [15]) | MIC (Klebsiella pneumoniae [16]) | MIC (Klebsiella pneumoniae [17]) | MIC (Klebsiella pneumoniae [18])
< 0.008 µg/mL: MIC (Enterococcus faecalis [1]) | MIC (Escherichia coli [7]) | MIC (Escherichia coli [8]) | MIC (Staphylococcus aureus [25]) | MIC (Staphylococcus aureus [27])
8 µg/mL: MIC (Enterococcus faecium [4]) | MIC (Enterococcus faecium [5]) | MIC (Klebsiella pneumoniae [12]) | MIC (Klebsiella pneumoniae [13]) | MIC (Pseudomonas aeruginosa [20]) | MIC (Pseudomonas aeruginosa [21]) | MIC (Pseudomonas aeruginosa [23]) | MIC (Staphylococcus aureus [31]) | MIC [36]
0.015 µg/mL: MIC (Staphylococcus aureus [28]) | MIC (Streptococcus pneumoniae)
0.353 µg/mL: MIC90 [6]
0.03 µg/mL: MIC (Staphylococcus aureus [29])
32 µg/mL: MIC (Escherichia coli [10]) | MIC (Escherichia coli [11]) | MIC [32] | MIC (Enterococcus faecalis [37])
16 µg/mL: MIC (Pseudomonas aeruginosa [22]) | MIC (Pseudomonas aeruginosa [24]) | MIC (Staphylococcus aureus [30]) | MIC [35]

NCC1CN(c2nc3c(cc2F)c(=O)c(C(=O)O)cn3[C@@H]2C[C@@H]2F)C/C1=N\OCc1ccc(Br)cc1 (stereo partly specified)
64 µg/mL: MIC (Escherichia coli [9]) | MIC (Escherichia coli [10]) | MIC (Escherichia coli [11])
16 µg/mL: MIC (Enterococcus faecium [5]) | MIC (Pseudomonas aeruginosa [24]) | MIC (Staphylococcus aureus [30]) | MIC (Staphylococcus aureus [31]) | MIC [32] | MIC [35]
0.125 µg/mL: MIC (Enterococcus faecalis [1]) | MIC (Escherichia coli [7])
4 µg/mL: MIC (Escherichia coli [8]) | MIC (Pseudomonas aeruginosa [19]) | MIC [33]
0.015 µg/mL: MIC (Staphylococcus aureus [28])
32 µg/mL: MIC (Enterococcus faecalis [37])
0.375 µg/mL: MIC90 [6]
128 µg/mL: MIC (Klebsiella pneumoniae [15]) | MIC (Klebsiella pneumoniae [16]) | MIC (Klebsiella pneumoniae [17]) | MIC (Klebsiella pneumoniae [18])
2 µg/mL: MIC (Enterococcus faecium [2]) | MIC (Enterococcus faecium [3]) | MIC (Staphylococcus aureus [26]) | MIC [34]
8 µg/mL: MIC (Enterococcus faecium [4]) | MIC (Klebsiella pneumoniae [12]) | MIC (Klebsiella pneumoniae [13]) | MIC (Pseudomonas aeruginosa [20]) | MIC (Pseudomonas aeruginosa [21]) | MIC (Pseudomonas aeruginosa [22]) | MIC (Pseudomonas aeruginosa [23]) | MIC [36]
< 0.008 µg/mL: MIC (Staphylococcus aureus [25]) | MIC (Staphylococcus aureus [27]) | MIC (Staphylococcus aureus [29]) | MIC (Streptococcus pneumoniae)
> 128 µg/mL: MIC (Klebsiella pneumoniae [14])
